Converted amounts (≈) assume the structure as drawn.

Test [1] has as its system Staphylococcus aureus. Kind of test: Antimicrobial activity against hospital-acquired vancomycin-intermediate Staphylococcus aureus NRS126 infected in human THP-1 cells assessed as change in bacterial count after 24 hrs. The test is classed as functional, organism-based. The following applies: NRS126, THP-1, 24 h. The gist of the method: (§1)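 THP-1 macrophages infected as described previously, with a postphagocytosis inoculum of 1.5 × 10⁶ to 3.0 × 10⁶ CFU/mg cell protein. Cells were exposed 24 h to increasing extracellular antibiotic concentrations. Response is the change in log10 CFU/mg protein from the inoculum (n = 3), fitted to a Hill function. E0 and Emax were extrapolated to infinitely low and high concentrations. EC50 and static concentration (graphical interpolation) are expressed as multiples of the broth MIC at pH 5.5 or 7.4.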

Test [2] concerns Staphylococcus aureus. Kind of test: Antimicrobial activity against Panton-valentine leucocidin-positive community-acquired methicillin-resistant Staphylococcus aureus N4090440 infected in human THP-1 cells assessed as change in bacterial count after 24 hrs at pH 5.5. The test is classed as functional, organism-based. The following applies: N4090440, THP-1, 24 h. In short, it runs like this:
(§2)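 THP-1 human macrophages infected with S. aureus (postphagocytosis inoculum 1.5 × 10^6 to 3.0 × 10^6 CFU/mg cell protein), then incubated 24 h with increasing extracellular antibiotic concentrations. Change in log10 CFU/mg cell protein from the postphagocytosis inoculum, n = 3. Hill function fitted on log-transformed data. Low-concentration value (E0) and high-concentration value (Emax) are extrapolated. Where a pH is given, concentrations are expressed as multiples of the broth MIC at that pH.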

Test [3] relates to Staphylococcus aureus. The test can be described thus: Antimicrobial activity against methicillin-susceptible Staphylococcus aureus ATCC 11632 infected in human THP-1 cells assessed as change in bacterial count after 24 hrs at pH 7.4. The test is classed as functional, organism-based. To be noted: ATCC 11632, THP-1, 24 h. In short, it runs like this:
as §1

The test system of test [4] is Staphylococcus aureus. The test can be described thus: Antimicrobial activity against Panton-valentine leucocidin-positive community-acquired methicillin-resistant Staphylococcus aureus STA 228 infected in human THP-1 cells assessed as change in bacterial count after 24 hrs. The test is classed as functional, organism-based. The following applies: STA 228, THP-1, 24 h. The gist of the method:
as §2

Test [5] relates to Staphylococcus aureus. Kind of test: Antimicrobial activity against Panton-valentine leucocidin-positive community-acquired methicillin-resistant Staphylococcus aureus NRS192 infected in human THP-1 cells assessed as bacterial count per mg of cell protein at high extracellular compound concentration after 24 hrs. The test is classed as functional. In short, it runs like this:
as §2

The test system of test [6] is Staphylococcus aureus. The test can be described thus: Antimicrobial activity against Panton-valentine leucocidin-positive community-acquired methicillin-resistant Staphylococcus aureus N4090440 infected in human THP-1 cells assessed as bacterial count per mg of cell protein at low extracellular compound concentration after 24 hrs at pH 5.5. The test is classed as functional. The following applies: pooled result: one value given for 6 cell lines, strains, targets or settings. The gist of the method:
as §2

The test system of test [7] is Staphylococcus aureus. Kind of test: Antimicrobial activity against Panton-valentine leucocidin-positive community-acquired methicillin-resistant Staphylococcus aureus N4042228 infected in human THP-1 cells assessed as bacterial count per mg of cell protein at high extracellular compound concentration after 24 hrs at pH 5.5. The test is classed as functional. In short, it runs like this: as §2

In test [8] the test system is Staphylococcus aureus. Kind of test: Antimicrobial activity against hospital-acquired methicillin-resistant Staphylococcus aureus ATCC 33592 infected in human THP-1 cells assessed as change in bacterial count after 24 hrs. The test is classed as functional, organism-based. To be noted: ATCC 33592, THP-1, 24 h. The gist of the method: as §1
Test [9] relates to Staphylococcus aureus. Kind of test: Antimicrobial activity against methicillin-susceptible Staphylococcus aureus ATCC 11632 infected in human THP-1 cells assessed as bacterial count per mg of cell protein at high extracellular compound concentration after 24 hrs. The test is classed as functional. The gist of the method: as §1
Test [10] concerns Staphylococcus aureus. The test can be described thus: Antimicrobial activity against hospital-acquired methicillin-resistant Staphylococcus aureus ATCC 33591 infected in human THP-1 cells assessed as change in bacterial count after 24 hrs at pH 5.5. The test is classed as functional, organism-based. To be noted: ATCC 33591, THP-1, 24 h. In short, it runs like this: as §1
For test [11], the system named is Staphylococcus aureus. Kind of test: Antimicrobial activity against methicillin-susceptible Staphylococcus aureus […] infected in human THP-1 cells assessed as change in bacterial count after 24 hrs. The test is classed as functional, organism-based. The following applies: THP-1, 24 h. In short, it runs like this: as §1
Test [12] relates to Staphylococcus aureus. The test can be described thus: Antimicrobial activity against hospital-acquired vancomycin-intermediate Staphylococcus aureus NRS18 infected in human THP-1 cells assessed as bacterial count per mg of cell protein at high extracellular compound concentration after 24 hrs at pH 7.4. The test is classed as functional. In short, it runs like this:
(§3)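 Human THP-1 macrophage-like cells were infected with S. aureus to a postphagocytosis inoculum of 1.5 × 10^6 to 3.0 × 10^6 CFU/mg cell protein. Cells were then exposed 24 h to increasing extracellular antibiotic concentrations. Response was the log10 CFU change per mg protein from the postphagocytosis inoculum, n = 3. A Hill function was fitted on log-transformed axes. E0 and Emax were extrapolated to infinitely low and high concentrations. Cs was read by graphical interpolation. Concentrations were expressed as multiples of the broth MIC at pH 5.5 or pH 7.4.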

Test [13] deals with Staphylococcus aureus. Kind of test: Antimicrobial activity against Panton-valentine leucocidin-positive community-acquired methicillin-resistant Staphylococcus aureus isolate MEH2225605 infected in human THP-1 cells assessed as change in bacterial count after 24 hrs at pH 7.4. The following applies: isolate MEH2225605, THP-1, 24 h. The test is classed as functional, organism-based. In short, it runs like this:
as §2

For test [14], the system named is Staphylococcus aureus. Kind of test: Antimicrobial activity against methicillin-susceptible Staphylococcus aureus ATCC 11632 infected in human THP-1 cells assessed as bacterial count per mg of cell protein at high extracellular compound concentration after 24 hrs at pH 7.4. The test is classed as functional. In short, it runs like this:
as §3

Test [15] relates to Staphylococcus aureus. The test can be described thus: Antimicrobial activity against methicillin-susceptible Staphylococcus aureus NRS52 infected in human THP-1 cells assessed as bacterial count per mg of cell protein at high extracellular compound concentration after 24 hrs at pH 7.4. The test is classed as functional. The gist of the method:
as §3

Test [16] concerns Staphylococcus aureus. The test can be described thus: Antimicrobial activity against Panton-valentine leucocidin-positive community-acquired methicillin-resistant Staphylococcus aureus N4090440 infected in human THP-1 cells assessed as change in bacterial count after 24 hrs at pH 7.4. The test is classed as functional, organism-based. The following applies: N4090440, THP-1, 24 h. In short, it runs like this: as §2

Test [17] deals with Staphylococcus aureus. The test can be described thus: Bacteriostatic activity against Panton-valentine leucocidin-positive community-acquired methicillin-resistant Staphylococcus aureus N4042228 infected in human THP-1 cells assessed as change in bacterial count after 24 hrs at pH 5.5. The test is classed as functional. The gist of the method:
as §1

Test [18] has as its system Staphylococcus aureus. The test can be described thus: Antimicrobial activity against methicillin-resistant Staphylococcus aureus ATCC 33591 infected in human keratinocytes assessed as bacterial count per mg of cell protein at high extracellular compound concentration after 24 hrs. The test is classed as functional. In short, it runs like this:
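Primary human skin keratinocytes were grown in defined keratinocyte serum-free medium, infected with a postphagocytosis inoculum of 1.5 × 10⁶ to 3.0 × 10⁶ CFU/mg cell protein, then exposed 24 h to increasing extracellular antibiotic concentrations. Change in log10 CFU/mg protein from the inoculum was fitted to a Hill equation with slope 1. E0 and Emax were extrapolated to infinitely low and high concentrations, in total drug mg/liter.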

The subject of test [19] is Staphylococcus aureus. The test can be described thus: Antimicrobial activity against Panton-valentine leucocidin-positive community-acquired methicillin-resistant Staphylococcus aureus STA 44 infected in human THP-1 cells assessed as change in bacterial count after 24 hrs. The test is classed as functional, organism-based. To be noted: STA 44, THP-1, 24 h. The gist of the method: as §2

Test [20] relates to Staphylococcus aureus. Kind of test: Antimicrobial activity against methicillin-susceptible Staphylococcus aureus NRS52 infected in human THP-1 cells assessed as bacterial count per mg of cell protein at high extracellular compound concentration after 24 hrs. The test is classed as functional. In short, it runs like this:
as §1

The subject of test [21] is Staphylococcus aureus. The test can be described thus: Bacteriostatic activity against hospital-acquired vancomycin-intermediate Staphylococcus aureus NRS126 infected in human THP-1 cells assessed as change in bacterial count after 24 hrs at pH 5.5. The test is classed as functional.
In test [22] the test system is Staphylococcus aureus. Kind of test: Antimicrobial activity against Panton-valentine leucocidin-positive community-acquired methicillin-resistant Staphylococcus aureus isolate MEH2225605 infected in human THP-1 cells assessed as change in bacterial count after 24 hrs. To be noted: isolate MEH2225605, THP-1, 24 h. The test is classed as functional, organism-based. The gist of the method:
as §2

Regarding `Nc1nc(/C(=N/O)C(=O)N[C@@H]2C(=O)N3C(C(=O)O)=C(/C=C4\CCN([C@@H]5CCNC5)C4=O)CS[C@H]23)ns1` [CEFTOBIPROLE], the EC50 in test [1] was found to be 0.23 µg/mL (≈ 0.43 µM); in [2] it was 0.54 × MIC; in [3], 0.2 × MIC; in [4], 0.88 µg/mL (≈ 1.65 µM); in test [8], 1.23 µg/mL (≈ 2.3 µM); in [10] it was 0.77 × MIC. Further, the EC50 in test [11] was 0.07 µg/mL (≈ 0.131 µM); in test [13] it was 0.33 ×MIC; in test [16], 0.33 ×MIC; in [19], 0.94 µg/mL (≈ 1.76 µM); in test [22], 0.82 µg/mL (≈ 1.53 µM). In addition, the log10cfu in test [5] is -0.89; in test [6], 2.78; in test [7], -1.02; in [9], -0.95; in test [12], -0.99; in test [14], -1.04. Besides, the log10cfu in test [15] is listed as -1.04; in test [18], -1.14; in [20] it was -1.01. The Activity in [17] was 1.45 × MIC; in test [21], 1.97 multiples of MIC.

These data come from ChEMBL document CHEMBL1649438, “Activities of ceftobiprole and other cephalosporins against extracellular and intracellular (THP-1 macrophages and keratinocytes) forms of methicillin-susceptible and methicillin-resistant Staphylococcus aureus” (Antimicrob Agents Chemother, 2009).
